Reference: ChEMBL document CHEMBL1145502, “Roxithromycin favorably modifies the initial phase of resistance against infection with macrolide-resistant Streptococcus pneumoniae in a murine pneumonia model” (Antimicrob Agents Chemother, 2007)
Converted amounts (≈) assume the structure as drawn. The source made the active and inactive calls. The rule behind the calls is not given here.

What was measured:
Streptococcus pneumoniae [1] = test: Antimicrobial activity against drug-resistant Streptococcus pneumoniae NMU112 infected CBA/J mouse assessed as median survival time at 20 mg/kg, po relative to control; type: functional
Summary of the method: (§1)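 Male CBA/J mice, 3-4 weeks old, 28-30 g. Macrolide given by oral gavage in saline for 3 days; RXM, ERY and CLR twice daily at 12-h intervals, AZM once daily. Saline controls. 24 h after the last dose, mice were infected intratracheally with 5 × 10⁴ CFU NMU112 (erm(B)/mef(A)). Kaplan-Meier survival and median survival time, log rank test; 10 mice per group per experiment.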

Streptococcus pneumoniae [2] = test: Antimicrobial activity against Streptococcus pneumoniae NMU112 infected in po dosed CBA/J mouse assessed as delaying in development of bacteremia […]; type: functional, organism-based
Streptococcus pneumoniae [3] = test: Reduction of pneumolysin production in Streptococcus pneumoniae NMU112 lysates at 10 ug/mL after 12 hrs by Western blot relative to control; type: functional, organism-based
Summary of the method: (§2)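 NMU112 at 5 × 10⁷ CFU/ml in THY cultured with macrolide at 37°C for 12 h, then whole-cell sonicated lysates run on SDS-PAGE and immunoblotted for pneumolysin. Band densitometry as mean % of drug-free culture; two cultures per dose per experiment, three experiments.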

Streptococcus pneumoniae [4] = test: Antimicrobial activity against drug-resistant Streptococcus pneumoniae NMU112 infected CBA/J mouse assessed as median survival time at 10 mg/kg, po relative to control; type: functional; summary of the method: as §1
Streptococcus pneumoniae [5] = test: Antimicrobial activity against Streptococcus pneumoniae NMU605; type: functional
Summary of the method: (§3)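 Broth microdilution MIC (NCCLS method) in Mueller-Hinton broth with 3% lysed horse blood; clinical isolates NMU605 (serotype 3) and NMUP45 (serotype 4).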

Streptococcus pneumoniae [6] = test: Reduction of pneumolysin production in Streptococcus pneumoniae NMU112 lysates at 5 ug/mL after 12 hrs by Western blot relative to control; type: functional, organism-based; summary of the method: as §2
Streptococcus pneumoniae [7] = test: Inhibition of pneumococcal surface protein A production in Streptococcus pneumoniae NMU112 lysates at 10 ug/mL after 12 hrs by Western blot relative to control; type: functional, organism-based
Summary of the method: (§4)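 Strain NMU112 (5 × 10⁷ CFU/ml in THY) cultured 12 h at 37°C with drug. Sonicated whole-cell lysates run on SDS-PAGE and Western blotted; bands measured by densitometry as % of drug-free culture. Two cultures per dose, three experiments (n = 5–6).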

Streptococcus pneumoniae [8] = test: Antimicrobial activity against Streptococcus pneumoniae NMU112; type: functional
Summary of the method: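 Broth microdilution MIC per NCCLS in Mueller-Hinton broth with 3% lysed horse blood.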

Streptococcus pneumoniae [9] = test: Antimicrobial activity against Streptococcus pneumoniae NMUP45; type: functional; summary of the method: as §3
Streptococcus pneumoniae [10] = test: Antimicrobial activity against Streptococcus pneumoniae NMU112 infected in po dosed CBA/J mouse blood assessed as number of colony forming units after 7 days relative to control; type: functional
Summary of the method: (§5)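 CBA/J mice (28–30 g) dosed by oral gavage twice daily for 3 days, saline as control. Infected 24 h after the last dose with 5 × 10⁴ CFU via the oropharynx under light ketamine/xylazine anesthesia. Blood, lung homogenate and pooled BALF supernatant were plated on agar with 200 μg/ml ERY and incubated about 24 h at 37°C for CFU. Three mice per group per time point, three experiments.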

Streptococcus pneumoniae [11] = test: Increase in Streptococcus pneumoniae NMU112 infection-induced reduction in MCP1 level in po dosed CBA/J mouse lung after 12 to 36 hrs by sandwich ELISA relative to control; type: functional, organism-based
Summary of the method: (§6)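 Lung homogenate in lysis buffer with protease inhibitors, 30 min on ice, spun 12,000 × g 20 min at 4°C. KC or MCP-1 measured by sandwich ELISA, detection limit 2 pg/ml. Three mice per group per time point after infection with 5 × 10⁴ CFU, each sample in triplicate, two experiments.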

Streptococcus pneumoniae [12] = test: Antimicrobial activity against Streptococcus pneumoniae NMUP45 infected CBA/J mouse assessed as animal survival at => 5 mg/kg, po relative to control; type: functional, organism-based; design: dose 5 mg/kg
Streptococcus pneumoniae [13] = test: Reduction of pneumolysin production in Streptococcus pneumoniae NMU112 infected CBA/J mouse lung lysates after 48 hrs of infection by Western blot relative to control; type: functional, organism-based
Summary of the method: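 Left lungs (n, 3 per group per time point) homogenised in Tris-HCl pH 7.5 with NaCl and Triton X, then centrifuged. Extract (1 mg protein) immunoprecipitated with anti-PLY on protein G beads, run on SDS-12% PAGE and blotted. Band densitometry expressed as % of control mice after oral pretreatment and intratracheal NMU112 infection.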

Streptococcus pneumoniae [14] = test: Antimicrobial activity against Streptococcus pneumoniae NMU112 infected in po dosed CBA/J mouse bronchoalveolar lavage fluid assessed as reduction in number of colony forming units after 24 to 48 hrs relative to control; type: functional, organism-based; conditions: Lung; summary of the method: as §5
Streptococcus pneumoniae [15] = test: Reduction of pneumococcal surface protein A in Streptococcus pneumoniae NMU112 infected CBA/J mouse lung lysates after 48 hrs by Western blot relative to control; type: functional, organism-based
Summary of the method: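 Left-lung Triton X extract (1 mg protein) immunoprecipitated with anti-PspA on protein G beads, then run on SDS-12% PAGE and Western blotted. Densitometry given as % of control. Three mice per group per time point.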

Mus musculus [16] = species on record: Mus musculus; test: Reduction of MMP7 expression level in UV rays killed Streptococcus pneumoniae NMU112 infected CBA/J mouse bronchoalveolar lavage fluid relative to control; type: functional, organism-based; conditions: Lung
Plasma [17] = test: Drug level in Streptococcus pneumoniae NMU112 infected CBA/J mouse plasma at 5 mg/kg/day, po after 72 hrs; type: ADME, organism-based; design: route oral; conditions: in vivo
Summary of the method: (§7)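 Oral gavage at 5 mg/kg/day (0.075 mg twice daily, six doses). Plasma and PBS lung homogenates were taken 24, 48 and 72 h after the last dose. Assayed by HPLC-electrochemical detection with an erythromycin internal standard; linear ranges 0.15–10.5 (plasma) and 0.4–11.8 μg/ml (lung). Five mice per time point; mean ± SD.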

Lung [18] = test: Drug level in Streptococcus pneumoniae NMU112 infected CBA/J mouse lung tissue at 5 mg/kg/day, po after 24 hrs; type: ADME, organism-based; design: route oral; conditions: in vivo; summary of the method: as §7
Streptococcus pneumoniae [19] = test: Reduction in Streptococcus pneumoniae NMU112 infection-induced elevation in keratinocyte-derived chemokine level in po dosed CBA/J mouse lung after 12 hrs by sandwich ELISA relative to control; type: functional, organism-based; summary of the method: as §6
Plasma [20] = test: Drug level in Streptococcus pneumoniae NMU112 infected CBA/J mouse plasma at 5 mg/kg/day, po after 24 hrs; type: ADME, organism-based; design: route oral; conditions: in vivo; summary of the method: as §7
Streptococcus pneumoniae [21] = test: Antimicrobial activity against Streptococcus pneumoniae NMU605 infected CBA/J mouse assessed as animal survival at => 2.5 mg/kg, po relative to control; type: functional, organism-based; design: dose 2.5 mg/kg
Streptococcus pneumoniae [22] = test: Antimicrobial activity against Streptococcus pneumoniae NMU112 infected in po dosed CBA/J mouse blood assessed as number of colony forming units after 4 days relative to control; type: functional; summary of the method: as §5
Plasma [23] = test: Drug level in Streptococcus pneumoniae NMU112 infected CBA/J mouse plasma at 5 mg/kg/day, po after 48 hrs; type: ADME, organism-based; design: route oral; conditions: in vivo; summary of the method: as §7
Streptococcus pneumoniae [24] = test: Inhibition of pneumococcal surface protein A production in Streptococcus pneumoniae NMU112 lysates at 5 ug/mL after 12 hrs by Western blot relative to control; type: functional, organism-based; summary of the method: as §4
Lung [25] = test: Drug level in Streptococcus pneumoniae NMU112 infected CBA/J mouse lung tissue at 5 mg/kg/day, po after 48 hrs; type: ADME, organism-based; design: route oral; conditions: in vivo; summary of the method: as §7
Streptococcus pneumoniae [26] = test: Reduction in Streptococcus pneumoniae NMU112 infection-induced elevation in keratinocyte-derived chemokine level in po dosed CBA/J mouse bronchoalveolar lavage fluid after 8 hrs by sandwich ELISA relative to control; type: functional, organism-based; conditions: Lung
Streptococcus pneumoniae [27] = test: Antimicrobial activity against Streptococcus pneumoniae NMU112 infected in po dosed CBA/J mouse blood assessed as number of colony forming units after 5 days relative to control; type: functional; summary of the method: as §5
Streptococcus pneumoniae [28] = test: Inhibition of Streptococcus pneumoniae NMU112 infection-induced polymorphonuclear leukocytes infiltration in CBA/J mouse lung assessed as MPO activity after 12 hrs relative to control; type: functional, organism-based
Summary of the method: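 Lungs (n = 4 per group per time point) removed after blood collection, weighed and frozen, then assayed with an MPO kit. Activity given as units per mg protein.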

Streptococcus pneumoniae [29] = test: Inhibition of Streptococcus pneumoniae NMU112 induced MMP7 expression level in po dosed CBA/J mouse assessed as decrease in caseinolytic activity after 6 to 48 hrs relative to control; type: functional, organism-based
Summary of the method: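 Casein zymography on lung extract (100 μg protein) in 4–16% casein gels. The 19-kDa mature MMP-7 lysis band was scanned by densitometry and expressed as % of infected controls. Five to six mice per time point, three experiments.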

Streptococcus pneumoniae [30] = test: Antimicrobial activity against drug-resistant Streptococcus pneumoniae NMU112 infected CBA/J mouse assessed as animal survival at 1.25 mg/kg, po; type: functional, organism-based; design: dose 1.25 mg/kg; summary of the method: as §1
Streptococcus pneumoniae [31] = test: Reduction in Streptococcus pneumoniae NMU112 infection induced elevation in syndecan-1 shedding in po dosed CBA/J mouse bronchoalveolar lavage fluid relative to control; type: functional, organism-based; conditions: Lung
Summary of the method: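 Syndecan-1 ectodomains in 100 μl BALF measured by sandwich ELISA: 281-2 capture antibody, biotinylated 281-2 detection, streptavidin-HRP/TMB, read at 450 nm. Range 2.5–245 ng/ml. Three mice per time point, triplicate, three experiments.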

Streptococcus pneumoniae [32] = test: Antimicrobial activity against drug-resistant Streptococcus pneumoniae NMU112 infected CBA/J mouse assessed as median survival time at 7.5 mg/kg, po relative to control; type: functional; summary of the method: as §1
Lung [33] = test: Drug level in Streptococcus pneumoniae NMU112 infected CBA/J mouse lung tissue at 5 mg/kg/day, po after 72 hrs; type: ADME, organism-based; design: route oral; conditions: in vivo; summary of the method: as §7
Streptococcus pneumoniae [34] = test: Antimicrobial activity against drug-resistant Streptococcus pneumoniae NMU112 infected CBA/J mouse assessed as median survival time at 5 mg/kg, po relative to control; type: functional; summary of the method: as §1
Streptococcus pneumoniae [35] = test: Antimicrobial activity against Streptococcus pneumoniae NMU112 infected in po dosed CBA/J mouse blood assessed as number of colony forming units after 6 days relative to control; type: functional; summary of the method: as §5
Mus musculus [36] = species on record: Mus musculus; test: Reduction of polymorphonuclear leukocytes in UV rays killed Streptococcus pneumoniae NMU112 infected CBA/J mouse bronchoalveolar lavage fluid relative to control; type: functional, organism-based; conditions: Lung
Streptococcus pneumoniae [37] = test: Antimicrobial activity against Streptococcus pneumoniae NMU112 infected in po dosed CBA/J mouse lungs assessed as reduction in number of colony forming units after 24 to 48 hr relative to control; type: functional, organism-based; summary of the method: as §5
Streptococcus pneumoniae [38] = test: Increase in Streptococcus pneumoniae NMU112 infection-induced reduction in MCP1 level in po dosed CBA/J mouse lung by sandwich ELISA relative to control

Compound: CC[C@H]1OC(=O)[C@H](C)[C@@H](O[C@H]2C[C@@](C)(OC)[C@@H](O)[C@H](C)O2)[C@H](C)[C@@H](O[C@@H]2O[C@H](C)C[C@H](N(C)C)[C@H]2O)[C@](C)(O)C[C@@H](C)C(=O)[C@H](C)[C@@H](O)[C@]1(C)O [ERYTHROMYCIN]
- MST (Streptococcus pneumoniae [1]): 6.78 days
- Activity (Streptococcus pneumoniae [2]): Active
- Activity (Streptococcus pneumoniae [3]): Active
- MST (Streptococcus pneumoniae [4]): 5.27 days
- MIC (Streptococcus pneumoniae [5]): 0.03 µg/mL (≈ 0.0409 µM)
- Activity (Streptococcus pneumoniae [6]): Active
- Activity (Streptococcus pneumoniae [7]): Active
- MIC (Streptococcus pneumoniae [8]): ≥ 256 µg/mL
- MIC (Streptococcus pneumoniae [9]): 2 µg/mL (≈ 2.73 µM)

Compound: CC[C@H]1OC(=O)[C@H](C)[C@@H](O[C@H]2C[C@@](C)(OC)[C@@H](O)[C@H](C)O2)[C@H](C)[C@@H](O[C@@H]2O[C@H](C)C[C@H](N(C)C)[C@H]2O)[C@](C)(O)C[C@@H](C)/C(=N\OCOCCOC)[C@H](C)[C@@H](O)[C@]1(C)O [ROXITHROMYCIN]
- log10CFU/ml (Streptococcus pneumoniae [10]): >=5.11
- Activity (Streptococcus pneumoniae [11]): Active
- Activity (Streptococcus pneumoniae [12]): Active
- Activity (Streptococcus pneumoniae [13]): Active
- Activity (Streptococcus pneumoniae [14]): Active
- Activity (Streptococcus pneumoniae [15]): Active
- Activity (Mus musculus [16]): Active
- Concn (Plasma [17]): 540 ng/mL
- Concn (Lung [18]): 5220 ng/mL
- Activity (Streptococcus pneumoniae [19]): Active
- Concn (Plasma [20]): 3870 ng/mL
- Activity (Streptococcus pneumoniae [21]): Active
- log10CFU/ml (Streptococcus pneumoniae [22]): 2.14
- Concn (Plasma [23]): 1360 ng/mL
- Activity (Streptococcus pneumoniae [24]): inactive
- Concn (Lung [25]): 2870 ng/mL
- Activity (Streptococcus pneumoniae [26]): Active
- log10CFU/ml (Streptococcus pneumoniae [27]): 3.68
- Activity (Streptococcus pneumoniae [28]): Active
- MST (Streptococcus pneumoniae [4]): 6.6 days
- Activity (Streptococcus pneumoniae [29]): Active
- Activity (Streptococcus pneumoniae [30]): inactive
- Activity (Streptococcus pneumoniae [31]): Active
- MST (Streptococcus pneumoniae [32]): 6.3 days
- MIC (Streptococcus pneumoniae [5]): 0.06 µg/mL (≈ 0.0717 µM)
- Activity (Streptococcus pneumoniae [6]): inactive
- Concn (Lung [33]): 650 ng/mL
- MST (Streptococcus pneumoniae [34]): 5.8 days
- log10CFU/ml (Streptococcus pneumoniae [35]): 4.27
- MIC (Streptococcus pneumoniae [8]): ≥ 256 µg/mL
- Activity (Mus musculus [36]): Active
- Activity (Streptococcus pneumoniae [37]): Active
- Activity (Streptococcus pneumoniae [38]): Active
- MIC (Streptococcus pneumoniae [9]): 4 µg/mL (≈ 4.78 µM)
